{"source": "paper PMC6598175", "about": "(ACS Central Science, 2019)", "key": {"[1]": {"molecular_target": "T1, ∼130 kDa band (XlnD, β-xylosidase) (Aspergillus niger, UniProt O00089)", "T1 sequence (O00089 27-804)": "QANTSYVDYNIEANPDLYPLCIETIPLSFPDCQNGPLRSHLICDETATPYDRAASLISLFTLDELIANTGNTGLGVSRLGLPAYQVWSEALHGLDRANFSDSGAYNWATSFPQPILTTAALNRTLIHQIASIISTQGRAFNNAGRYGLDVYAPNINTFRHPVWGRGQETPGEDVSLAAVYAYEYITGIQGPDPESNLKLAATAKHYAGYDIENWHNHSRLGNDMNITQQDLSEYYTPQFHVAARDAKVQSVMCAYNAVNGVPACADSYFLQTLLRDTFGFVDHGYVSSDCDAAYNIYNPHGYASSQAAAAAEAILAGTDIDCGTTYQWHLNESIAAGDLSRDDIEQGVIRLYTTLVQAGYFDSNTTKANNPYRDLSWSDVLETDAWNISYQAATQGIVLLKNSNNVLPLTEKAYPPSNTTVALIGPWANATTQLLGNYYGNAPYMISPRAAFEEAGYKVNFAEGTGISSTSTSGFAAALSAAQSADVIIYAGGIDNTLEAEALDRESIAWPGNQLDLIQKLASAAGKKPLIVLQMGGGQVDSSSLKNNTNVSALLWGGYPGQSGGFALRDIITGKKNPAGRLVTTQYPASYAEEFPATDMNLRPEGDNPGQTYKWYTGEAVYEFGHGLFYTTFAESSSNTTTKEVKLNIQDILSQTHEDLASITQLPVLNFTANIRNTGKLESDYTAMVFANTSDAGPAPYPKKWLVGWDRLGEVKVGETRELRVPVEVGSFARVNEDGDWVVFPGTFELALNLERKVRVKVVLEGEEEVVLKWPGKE", "experiment": "ABP labeling of secretomes and competition by inhibitors", "type": "binding, A. niger", "how_it_was_run": "(§1)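 A. niger N402 was grown in minimal medium with 50 mM (0.75% w/v) xylose or 1% w/v beechwood xylan as sole carbon source. Secretomes were sampled at days 1–9, brought to pH 4.5 with phosphate/citrate buffer and labeled unconcentrated with Cy5 ABPs. In competition runs, secretome was preincubated with competitor (e.g. 100 μM aziridine) before ABP. Bands were read by SDS-PAGE fluorescence scan.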"}, "ASPACDRAFT_127619": {"molecular_target": "T2, ASPACDRAFT_127619 (Aspergillus aculeatus, UniProt A0A1L9WG58)", "T2 sequence (A0A1L9WG58 23-338)": "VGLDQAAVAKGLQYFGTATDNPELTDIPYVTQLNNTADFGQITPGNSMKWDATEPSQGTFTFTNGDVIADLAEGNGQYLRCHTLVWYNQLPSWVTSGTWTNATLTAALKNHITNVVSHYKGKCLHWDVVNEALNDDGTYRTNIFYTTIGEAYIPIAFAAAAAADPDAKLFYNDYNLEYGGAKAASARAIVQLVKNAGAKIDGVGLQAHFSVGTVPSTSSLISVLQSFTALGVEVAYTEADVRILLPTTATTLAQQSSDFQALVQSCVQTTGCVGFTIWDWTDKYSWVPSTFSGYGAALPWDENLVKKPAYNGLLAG", "experiment": "Competitive ABP labeling by 8 against substrates, recombinant enzyme", "type": "binding, A. aculeatus", "how_it_was_run": "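Labeling of recombinant GH10 xylanase used 100 nM xylobiose Cy5 ABP for 10 min at room temperature, with competing substrates (e.g. polysaccharides) added. Loss of in-gel fluorescence with competitor concentration gave IC50. Assays were also repeated at 20 min, 37 °C, 1 μM ABP. Three or four technical replicates.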"}, "[2]": {"molecular_target": "∼30 kDa band (XlnC, β-xylanase) (Aspergillus niger, UniProt C5J411)", "experiment": "ABP labeling of secretomes and competition by inhibitors", "type": "binding, A. niger", "conditions": "xylan-induced secretome preincubated with competitor, then ABP 8", "how_it_was_run": "as §1"}}}
{"molecule": "OC[C@@H]1[C@@H](O)[C@H](O)[C@@H](O)[C@@H]2N[C@H]12", "note": "[Compound 23, cyclophellitol aziridine]", "values": [{"measurement": "competition of ∼130 kDa band labeling by 8", "setting": "[1]; preincubation with 100 μM competitor", "value": "some loss of intensity"}]}
{"molecule": "Cc1cc(=O)oc2cc(O[C@@H]3OC[C@@H](O[C@@H]4OC[C@@H](O)[C@H](O)[C@H]4O)[C@H](O)[C@H]3O)ccc12", "note": "[4MU-β-D-xylobioside]", "values": [{"measurement": "IC50", "setting": "ASPACDRAFT_127619", "value": 204, "unit": "µM"}]}
{"molecule": "OC[C@@H]1[C@@H](O)[C@H](O)[C@@H](O)[C@@H]2O[C@H]12", "note": "[Compound 22, cyclophellitol]", "values": [{"measurement": "competition of ∼30 kDa band labeling by 8", "setting": "[2]", "value": "No labeling inhibition"}, {"measurement": "competition of ∼130 kDa band labeling by 8", "setting": "[1]; xylan-induced secretome preincubated with competitor, then ABP 8", "value": "No labeling inhibition"}]}
